Assay [1] relates to HT-29. Nature of the assay: Antiproliferative activity against human HT-29 cells after 96 hrs by MTT assay. The conditions noted are these: HT-29, 96 h. Format: functional, cell-based. A general note: Tetrazolium dyes change colour on reduction, which living cells bring about.
Assay [2] concerns HT-29. Put plainly: Antiproliferative activity against human HT-29 cells at 10 ug after 48 hrs by two-layer agar-diffusion method. Format: functional, cell-based. In short, it runs like this: (§1)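 Compound (0.01-10 µg) spotted on Si gel pieces, air-dried, placed face down on 1.5% Noble agar in PBS-growth medium (20:80) for 60 min diffusion. After removal, cells (2 X 10^6/ml) in 0.3% low-temperature agarose overlaid; 48 h incubation. Cytotoxic zones shown by MTT (5 mg/ml in growth medium) over agarose; absence of zone scored as not detected.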
(A growth-free zone around the sample is the usual read-out of agar diffusion tests.)

Assay [3] relates to HT-29. Nature of the assay: Antiproliferative activity against human HT-29 cells at 1 ug after 48 hrs by two-layer agar-diffusion method. In kind it is functional. In short, it runs like this:
as §1

Assay [4] concerns HT-29. Put plainly: Antiproliferative activity against human HT-29 cells at 0.1 ug after 48 hrs by two-layer agar-diffusion method. In kind it is functional. In outline:
as §1

For assay [5], the system named is HT-29. Nature of the assay: Antiproliferative activity against human HT-29 cells at 0.01 ug after 48 hrs by two-layer agar-diffusion method. Format: functional. In short, it runs like this: as §1
The subject of assay [6] is P388. Put plainly: Antiproliferative activity against mouse P388 cells after 48 hrs by MTT assay. In kind it is functional, cell-based. The note with it: P388, 48 h. In short, it runs like this: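 Uncloned P-388 in RPMI 1640 + 10% horse serum, gentamicin 50 µg/ml; 200-µl cultures at 1 X 10' cells/ml with or without drug, 48 h exposure. MTT (5 mg/ml in medium, 75 µl) added for 90 min, formazan read at 570 nm; absorbance normalized to untreated wells; IC50 by linear regression of logit-transformed data.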

The subject of assay [7] is P388. Nature of the assay: Antiproliferative activity against mouse P388 cells at 1 ug after 48 hrs by two-layer agar-diffusion method. Format: functional. The conditions noted are these: read-out: IZ. In outline:
as §1

Assay [8] concerns P388. Put plainly: Antiproliferative activity against mouse P388 cells at 0.1 ug after 48 hrs by two-layer agar-diffusion method. The note with it: read-out: IZ. In kind it is functional. In short, it runs like this: as §1
In assay [9] the test system is P388. Nature of the assay: Antiproliferative activity against mouse P388 cells at 0.01 ug after 48 hrs by two-layer agar-diffusion method. In kind it is functional. In outline:
as §1

The test system of assay [10] is P388. Put plainly: Antiproliferative activity against mouse P388 cells at 5 ug after 48 hrs by two-layer agar-diffusion method. Format: functional. The note with it: read-out: IZ. In short, it runs like this:
as §1

Assay [11] has as its system HT-29. Nature of the assay: Antiproliferative activity against human HT-29 cells at 5 ug after 48 hrs by two-layer agar-diffusion method. The note with it: read-out: IZ. In kind it is functional. In short, it runs like this: as §1

Activity calls are given as the source filed them. The calls are words filed in the database; no cut-off is given here.

A word on the IC50: it is the concentration at which inhibition is half-maximal. Low readings indicate greater potency in that assay, high ones weaker potency in that assay. Regarding `CN(Cc1cnc2nc(N)nc(N)c2n1)c1ccc(C(=O)N[C@@H](CCC(=O)O)C(=O)O)cc1` [METHOTREXATE], the IC50 amounted to 4400 nM in the assay on HT-29 [1] and 66 nM in the assay with P388 [6]. Moreover, the outcome with HT-29 [2], in the assay with HT-29 [3], with HT-29 [4], in the assay on HT-29 [5] and with P388 [9] was inactive. Moreover, in the assay on P388 [7], the zone of inhibition at 1 µg/disc stood at 40 mm. Moreover, in the assay on P388 [8], the zone of inhibition at 0.1 µg/disc came out at 27.5 mm.
With `Nc1nc2[nH]cnc2c(=S)[nH]1` [THIOGUANINE], the IC50 with HT-29 [1] amounted to 1240 nM; in the assay with P388 [6] it was 300 nM. Moreover, the outcome in the assay with HT-29 [2], in the assay on HT-29 [3], in the assay on HT-29 [4] and in the assay on HT-29 [5] was inactive. In the assay with P388 [7], the zone of inhibition at 1 µg/disc is over 40 mm. The zone of inhibition at 0.1 µg/disc in the assay with P388 [8] was over 40 mm. Further, the zone of inhibition at 0.01 µg/disc with P388 [9] (read-out: IZ) is over 40 mm.
Consider `O=c1[nH]cc(F)c(=O)[nH]1` [FLUOROURACIL], for which the figures for the IC50 with HT-29 [1] and in the assay with P388 [6] were 690 nM and 609 nM, respectively. Also, the result with HT-29 [2], in the assay on HT-29 [3], with HT-29 [4], with HT-29 [5] and in the assay on P388 [9] was inactive. For the same compound, in the assay with P388 [7], the zone of inhibition at 1 µg/disc is over 40 mm. For the same compound, in the assay on P388 [8], the zone of inhibition at 0.1 µg/disc is 15 mm.
With `COc1cc(NS(C)(=O)=O)ccc1Nc1c2ccccc2nc2ccccc12` [AMSACRINE], the IC50 in the assay with HT-29 [1] worked out at 559 nM; in the assay with P388 [6] it was 229 nM. In addition, the outcome in the assay on HT-29 [2], in the assay on HT-29 [3], in the assay on HT-29 [4], in the assay with HT-29 [5] and in the assay on P388 [9] was inactive. Moreover, the zone of inhibition at 1 µg/disc in the assay with P388 [7] turned out to be 20 mm. Moreover, the zone of inhibition at 0.1 µg/disc with P388 [8] is 10 mm.
As for `C=C1C(=O)O[C@H]2C[C@@H]1C(OC(C)=O)C/C(C)=C/CC/C(C)=C/CC[C@@]2(C)O` (stereo partly specified) [CRASSIN ACETATE], the IC50 with HT-29 [1] is 0.26 µg/mL; in the assay with P388 [6], 1 µg/mL. In addition, the zone of inhibition at 1 µg/disc in the assay on P388 [7] is 9 mm. Besides, the zone of inhibition at 5 µg/disc came out at 20 mm in the assay on P388 [10] and 17 mm with HT-29 [11].
